# Laboratory results published in ChEMBL document CHEMBL3232870, “Discovery of 3-(4-methanesulfonylphenoxy)-N-[1-(2-methoxy-ethoxymethyl)-1H-pyrazol-3-yl]-5-(3-methylpyridin-2-yl)-benzamide as a novel glucokinase activator (GKA) for the treatment of type 2 diabetes mellitus” (Bioorg Med Chem, 2014).
# Tests used:
# Hexokinase-4 = target: T1, Hexokinase-4 (Homo sapiens, UniProt P35557); assay: Activation of recombinant human pancreatic glucokinase using 10 mM glucose by spectrophotometry
# T1 sequence (P35557 whole entry): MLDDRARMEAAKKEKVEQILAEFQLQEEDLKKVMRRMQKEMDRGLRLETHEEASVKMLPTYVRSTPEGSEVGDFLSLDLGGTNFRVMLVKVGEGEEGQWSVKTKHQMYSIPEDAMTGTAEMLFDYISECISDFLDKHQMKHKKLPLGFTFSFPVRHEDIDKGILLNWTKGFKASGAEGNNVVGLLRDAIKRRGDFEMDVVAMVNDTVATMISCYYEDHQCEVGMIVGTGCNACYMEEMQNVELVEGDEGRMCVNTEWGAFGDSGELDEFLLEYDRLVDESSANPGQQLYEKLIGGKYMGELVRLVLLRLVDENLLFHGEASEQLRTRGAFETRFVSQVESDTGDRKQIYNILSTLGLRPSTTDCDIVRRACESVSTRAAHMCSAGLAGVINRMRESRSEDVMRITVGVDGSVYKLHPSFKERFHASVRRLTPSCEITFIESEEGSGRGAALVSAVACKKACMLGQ
# Method in brief: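 Purified recombinant human pancreatic glucokinase, compounds in DMSO. Buffer: 25 mM HEPES pH 7.4, 10 mM glucose, 25 mM KCl, 1 mM MgCl2, 1 mM DTT, 1 mM ATP, 1 mM NADP, 2.5 U/mL G6PDH. Activity was expressed against DMSO-only control (100%). EC50 came from 12 concentrations fitted to a variable-slope sigmoidal curve. Values are means of three duplicate runs.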
# Mus musculus [1] = assay: Antidiabetic activity in glucose-treated C57BL/J6 db/db mouse assessed as reduction of glucose AUC at 50 mg/kg, po preincubated for 30 mins followed by glucose challenge measured after 30 to 180 mins by oral glucose tolerance test relative to control; type: functional; design: scale not given: the % may be the effect or the level left; details: in the assay text read “C57BL/J6 mouse” for “C57BL/J6 db/db mouse”
# Method in brief: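 Oral glucose tolerance test. Mice: eight-week-old male C57BL/6 or ten-week-old male C57BLKS/J db/db, fasted overnight with water. Compound or 0.5% methylcellulose vehicle given orally, then an oral 2 g/kg glucose challenge 30 min later. Tail-tip blood glucose was read just before and at 30, 60, 90, 120 and 180 min. AUC was calculated from the time–glucose curve; n = 6.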
# Hepatocyte = assay: Induction of 2-Deoxy-D-[3H]-glucose uptake in rat Hepatocytes using 5.5 mM glucose after 4 hrs by liquid scintillation counting; type: functional
# Method in brief: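 Rat primary hepatocytes, isolated by collagenase liver perfusion, viability over 85%. Cells attached 36 h on collagen I in MEM with 10% FBS, then serum-starved 12 h. Incubated 4 h in serum-free MEM with 5.5 mM glucose and 2-deoxy-D-[3H]-glucose, with or without compound. Washed in ice-cold PBS, lysed in 0.1 N NaOH, scintillation counted, expressed as % increase over control.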
# Mus musculus [2] = assay: Antidiabetic activity in glucose-treated C57BL/J6 mouse assessed as reduction of glucose AUC at 300 mg/kg, po preincubated for 30 mins followed by glucose challenge measured after 30 to 180 mins by oral glucose tolerance test relative to control; design: scale not given: the % may be the effect or the level left
# Mus musculus [3] = assay: Toxicity in fasting C57BL/J6 mouse assessed as glucose lowering effect at 30 mg/kg, po after 30 to 360 mins; type: organism-based; design: dose 30 mg/kg, route oral; details: in vivo
# Method in brief: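 Eight-week-old male C57BL/6 mice were fasted 6 h with free access to water, then dosed orally with compound or 0.5% methylcellulose vehicle, with no glucose challenge. Blood glucose was followed up to 360 min, n = 6 per group.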
EC50 (Hexokinase-4),Structure (SMILES),Activity (Mus musculus [1]),fold change (FC) (Hepatocyte),Activity (Mus musculus [2]),Activity (Mus musculus [3])
> 50000 nM,CCCNCc1csc(NC(=O)c2cc(Oc3ccc(S(C)(=O)=O)cc3)cc(-c3ncccc3C)c2)n1,–,–,–,–
2430 nM,COCCN(CCOC)Cc1csc(NC(=O)c2cc(Oc3ccc(S(C)(=O)=O)cc3)cc(-c3ncccc3C)c2)n1,20.2%,2.02,–,–
8 nM,COCC(C)NCc1csc(NC(=O)c2cc(Oc3ccc(S(C)(=O)=O)cc3)cc(-c3ncccc3C)c2)n1 (centres undefined),–,1.72,–,–
212 nM,Cc1cccnc1-c1cc(Oc2ccc(S(C)(=O)=O)cc2)cc(C(=O)Nc2nc(CN3CCOCC3)cs2)c1,–,2.1,–,–
> 50000 nM,CCN(CC)Cc1csc(NC(=O)c2cc(Oc3ccc(S(C)(=O)=O)cc3)cc(-c3ncccc3C)c2)n1,–,–,–,–
95 nM,Cc1cccnc1-c1cc(Oc2ccc(S(C)(=O)=O)cc2)cc(C(=O)Nc2nccs2)c1,29.8%,1.98,–,–
> 50000 nM,CCOCn1ccc(NC(=O)c2cc(Oc3ccc(S(C)(=O)=O)cc3)cc(-c3ncccc3C)c2)n1,–,–,–,–
688 nM,Cc1cccnc1-c1cc(Oc2ccc(S(C)(=O)=O)cc2)cc(C(=O)Nc2nc(CN3CCN(C)CC3)cs2)c1,4.4%,1.19,–,–
33 nM,COC(CNCc1csc(NC(=O)c2cc(Oc3ccc(S(C)(=O)=O)cc3)cc(-c3ncccc3C)c2)n1)OC,–,1.92,–,–
807 nM,Cc1cccnc1-c1cc(Oc2ccc(S(C)(=O)=O)cc2)cc(C(=O)Nc2ccn(C)n2)c1,24.1%,1.74,–,–

# The remaining lines, values behind:
Structure (SMILES),EC50 (Hexokinase-4),Activity (Mus musculus [1]),fold change (FC) (Hepatocyte),Activity (Mus musculus [2]),Activity (Mus musculus [3])
CCN(CC)CCn1ccc(NC(=O)c2cc(Oc3ccc(S(C)(=O)=O)cc3)cc(-c3ncccc3C)c2)n1,> 50000 nM,–,–,–,–
Cc1cccnc1-c1cc(Oc2ccc(S(C)(=O)=O)cc2)cc(C(=O)Nc2ncc(F)s2)c1,238 nM,22.6%,1.75,–,–
CCNC(=O)Cc1csc(NC(=O)c2cc(Oc3ccc(S(C)(=O)=O)cc3)cc(-c3ncccc3C)c2)n1,5 nM,-0.3%,2.54,–,–
Cc1cccnc1-c1cc(Oc2ccc(S(C)(=O)=O)cc2)cc(C(=O)Nc2nc(CN3CCNCC3)cs2)c1,> 50000 nM,–,–,–,–
Cc1cccnc1-c1cc(Oc2ccc(S(C)(=O)=O)cc2)cc(C(=O)Nc2nc(CNC(C)C)cs2)c1,463 nM,2.2%,1.47,–,–
CN(C)C(=N)NC(=N)N [METFORMIN],–,–,–,29.9%,–
Cc1cccnc1-c1cc(Oc2ccc(S(C)(=O)=O)cc2)cc(C(=O)Nc2ccn(CCN3CCOCC3)n2)c1,441 nM,17.8%,1.86,–,–
C#CCNCc1csc(NC(=O)c2cc(Oc3ccc(S(C)(=O)=O)cc3)cc(-c3ncccc3C)c2)n1,106 nM,–,2.35,–,–
Cc1cccnc1-c1cc(Oc2ccc(S(C)(=O)=O)cc2)cc(C(=O)Nc2nc(CC(=O)NC3CC3)cs2)c1,103 nM,-3.1%,1.8,–,–
COCCN(C)Cc1csc(NC(=O)c2cc(Oc3ccc(S(C)(=O)=O)cc3)cc(-c3ncccc3C)c2)n1,7460 nM,–,1.46,–,–
N[C@@H](CC(=O)N1CCn2c(nnc2C(F)(F)F)C1)Cc1cc(F)c(F)cc1F [SITAGLIPTIN],–,–,–,–,Non-toxic
